Experimental data taken from ChEMBL document CHEMBL2169836 (J Med Chem, 2012).
Calls of active or inactive are those of the source. No cut-off for these calls is given here.

Key:
[1] = target: Voltage-gated inwardly rectifying potassium channel KCNH2 (Homo sapiens, UniProt Q12809); experiment: Inhibition of human ERG expressed in HEK 293 cells by PatchXpress assay; format: cell-based, HEK293
[2] = Permeability of the compound by PAMPA; format: ADME; conditions: read-out: permeability
How it was run: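 Donor buffers were set to pH 5.0, 6.2 and 7.4 with NaOH, and ASB7.4 buffer was used as acceptor. Filters (0.45 pore, 125 μm thick) were lipid-coated. A 10 mM DMSO stock was diluted to 41.7 μM in donor buffer. The sandwich was incubated 4 h without stirring. Reference, donor and acceptor concentrations were read in duplicate by UV plate reader, and ratings were assigned from permeation velocity.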

[3] = target: T1, Sodium/hydrogen exchanger 1 (Homo sapiens, UniProt P19634); experiment: Inhibition of NHE1 in human HT-29 cells assessed as intracellular pH change after 30 mins; format: cell-based
T1 sequence (P19634 whole entry): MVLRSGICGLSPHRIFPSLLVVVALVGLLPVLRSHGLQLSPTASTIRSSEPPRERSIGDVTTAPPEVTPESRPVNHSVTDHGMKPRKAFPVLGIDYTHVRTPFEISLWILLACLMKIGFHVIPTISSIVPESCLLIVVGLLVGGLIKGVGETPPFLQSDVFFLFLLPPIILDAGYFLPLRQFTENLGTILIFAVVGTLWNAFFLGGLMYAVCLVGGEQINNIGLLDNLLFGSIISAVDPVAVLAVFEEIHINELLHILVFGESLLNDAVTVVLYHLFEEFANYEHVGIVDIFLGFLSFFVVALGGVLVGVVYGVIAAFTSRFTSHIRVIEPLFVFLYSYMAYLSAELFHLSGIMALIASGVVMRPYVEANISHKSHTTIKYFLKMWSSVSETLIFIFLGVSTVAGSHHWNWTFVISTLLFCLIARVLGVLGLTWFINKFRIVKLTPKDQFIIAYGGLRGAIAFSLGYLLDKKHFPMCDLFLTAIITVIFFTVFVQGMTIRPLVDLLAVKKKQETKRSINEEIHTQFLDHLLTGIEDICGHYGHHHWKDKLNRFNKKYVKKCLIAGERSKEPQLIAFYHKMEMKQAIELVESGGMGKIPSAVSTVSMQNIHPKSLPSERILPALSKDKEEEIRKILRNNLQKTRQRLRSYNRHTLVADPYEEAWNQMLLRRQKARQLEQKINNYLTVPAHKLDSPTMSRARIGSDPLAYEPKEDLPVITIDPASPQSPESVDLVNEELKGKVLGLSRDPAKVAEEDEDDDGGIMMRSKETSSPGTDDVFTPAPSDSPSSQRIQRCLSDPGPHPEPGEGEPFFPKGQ

Rattus norvegicus = experiment: Clearance in jugular and femoral vein precannulated Sprague-Dawley rat at 1 mg/kg, iv by LC/MS/MS analysis relative to hepatic blood flow; format: ADME, organism-based, Liver; design: dose 1 mg/kg, route intravenous; conditions: in vivo
Cytochrome P450 2D6 = Cytochrome P450 2D6 (Homo sapiens, UniProt P10635); experiment: Inhibition of CYP2D6 in human liver microsomes using 3-[2-(N,N-diethyl-N-methylamino)ethyl]-7- methoxy-4-methylcoumarin as substrate after 45 mins by LC/MS/MS analysis; format: ADME, Microsome
Cytochrome P450 2D6, sequence (P10635 whole entry): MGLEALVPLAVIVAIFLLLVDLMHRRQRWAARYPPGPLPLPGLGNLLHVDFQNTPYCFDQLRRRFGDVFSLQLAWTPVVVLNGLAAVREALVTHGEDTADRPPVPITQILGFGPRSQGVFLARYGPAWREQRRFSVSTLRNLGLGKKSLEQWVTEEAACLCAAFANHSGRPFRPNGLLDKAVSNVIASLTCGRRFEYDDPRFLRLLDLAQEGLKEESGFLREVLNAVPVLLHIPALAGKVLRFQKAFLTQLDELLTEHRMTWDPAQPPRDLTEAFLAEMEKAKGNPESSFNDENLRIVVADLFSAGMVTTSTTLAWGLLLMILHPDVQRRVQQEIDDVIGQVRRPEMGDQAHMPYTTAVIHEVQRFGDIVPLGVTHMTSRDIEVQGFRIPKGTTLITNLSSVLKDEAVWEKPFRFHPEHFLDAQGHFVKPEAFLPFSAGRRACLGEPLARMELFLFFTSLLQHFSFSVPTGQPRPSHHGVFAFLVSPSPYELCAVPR

Cytochrome P450 2C19 = Cytochrome P450 2C19 (Homo sapiens, UniProt P33261); experiment: Inhibition of CYP2C19 in human liver microsomes using 7-ethoxy-3-cyanocoumarin as substrate after 45 mins by LC/MS/MS analysis; format: ADME, Microsome
Cytochrome P450 2C19, sequence (P33261 whole entry): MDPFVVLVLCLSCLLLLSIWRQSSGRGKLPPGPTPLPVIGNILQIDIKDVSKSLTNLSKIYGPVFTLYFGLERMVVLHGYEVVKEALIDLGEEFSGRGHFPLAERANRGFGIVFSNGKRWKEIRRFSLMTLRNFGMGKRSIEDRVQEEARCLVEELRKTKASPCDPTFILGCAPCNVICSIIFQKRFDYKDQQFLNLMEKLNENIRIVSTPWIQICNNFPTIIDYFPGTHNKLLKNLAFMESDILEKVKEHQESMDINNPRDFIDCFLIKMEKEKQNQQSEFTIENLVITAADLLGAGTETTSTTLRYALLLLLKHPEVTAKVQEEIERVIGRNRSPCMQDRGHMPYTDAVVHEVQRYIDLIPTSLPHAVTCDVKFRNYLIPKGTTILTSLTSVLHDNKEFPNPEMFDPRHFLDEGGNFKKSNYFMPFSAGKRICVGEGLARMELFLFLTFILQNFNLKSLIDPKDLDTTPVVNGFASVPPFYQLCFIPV

Cytochrome P450 3A4 = Cytochrome P450 3A4 (Homo sapiens, UniProt P08684); experiment: Inhibition of CYP3A4 in human liver microsomes using 7-benzyloxy-4-(trifluoromethyl)-coumarin as substrate after 30 mins by LC/MS/MS analysis; format: ADME, Microsome
Cytochrome P450 3A4, sequence (P08684 whole entry): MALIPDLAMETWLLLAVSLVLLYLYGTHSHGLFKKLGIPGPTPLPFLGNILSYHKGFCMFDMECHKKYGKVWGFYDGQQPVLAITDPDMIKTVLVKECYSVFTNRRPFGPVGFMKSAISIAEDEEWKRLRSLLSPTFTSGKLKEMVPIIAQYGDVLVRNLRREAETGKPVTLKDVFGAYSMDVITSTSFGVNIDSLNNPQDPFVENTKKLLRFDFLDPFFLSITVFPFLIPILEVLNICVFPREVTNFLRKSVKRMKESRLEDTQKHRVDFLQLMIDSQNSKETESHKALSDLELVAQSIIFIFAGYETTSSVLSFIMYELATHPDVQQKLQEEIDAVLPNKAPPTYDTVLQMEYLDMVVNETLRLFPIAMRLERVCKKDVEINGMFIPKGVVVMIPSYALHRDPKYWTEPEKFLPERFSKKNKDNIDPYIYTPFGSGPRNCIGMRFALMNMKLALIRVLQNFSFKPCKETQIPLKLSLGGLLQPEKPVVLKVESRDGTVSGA

[4] = Mean resident time in jugular and femoral vein precannulated Sprague-Dawley rat at 1 mg/kg, iv by LC/MS/MS analysis; format: ADME, organism-based; design: dose 1 mg/kg, route intravenous; conditions: in vivo
[5] = Volume of distribution at steady state in jugular and femoral vein precannulated Sprague-Dawley rat at 1 mg/kg, iv by LC/MS/MS analysis; format: ADME, organism-based; design: dose 1 mg/kg, route intravenous; conditions: in vivo, read-out: Vdss
[6] = Metabolic stability in human liver microsomes at 1 uM up to 60 mins by LC/MS/MS analysis relative to hepatic blood flow; format: ADME, Microsome; conditions: read-out: Stability
Cytochrome P450 2C9 = Cytochrome P450 2C9 (Homo sapiens, UniProt P11712); experiment: Inhibition of CYP2C9 in human liver microsomes using 7-methoxy-4-(trifluoromethyl)-coumarin as substrate after 45 mins by LC/MS/MS analysis; format: ADME, Microsome
Cytochrome P450 2C9, sequence (P11712 whole entry): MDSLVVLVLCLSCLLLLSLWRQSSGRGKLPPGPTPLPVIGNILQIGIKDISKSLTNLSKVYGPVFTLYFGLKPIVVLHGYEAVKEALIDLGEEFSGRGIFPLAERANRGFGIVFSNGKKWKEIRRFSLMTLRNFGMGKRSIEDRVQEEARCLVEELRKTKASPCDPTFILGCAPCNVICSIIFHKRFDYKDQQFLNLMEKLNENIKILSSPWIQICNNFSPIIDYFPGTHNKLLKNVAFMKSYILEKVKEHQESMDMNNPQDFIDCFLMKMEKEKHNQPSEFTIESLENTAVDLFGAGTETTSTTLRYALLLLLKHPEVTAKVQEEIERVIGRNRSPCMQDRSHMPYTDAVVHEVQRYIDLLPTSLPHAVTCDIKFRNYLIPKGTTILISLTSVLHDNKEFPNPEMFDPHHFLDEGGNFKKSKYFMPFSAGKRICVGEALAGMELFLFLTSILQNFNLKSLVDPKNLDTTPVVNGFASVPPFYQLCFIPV

[7] = Metabolic stability in rat liver microsomes at 1 uM up to 60 mins by LC/MS/MS analysis relative to hepatic blood flow; format: ADME, Microsome; conditions: read-out: Stability
[8] = target: T2, Sodium/hydrogen exchanger 3 (Homo sapiens) (UniProt P48764); experiment: Inhibition of NHE3 transfected in Chinese hamster PS120 assessed as intracellular pH change up to 16 uM; format: cell-based
T2 sequence (whole entry): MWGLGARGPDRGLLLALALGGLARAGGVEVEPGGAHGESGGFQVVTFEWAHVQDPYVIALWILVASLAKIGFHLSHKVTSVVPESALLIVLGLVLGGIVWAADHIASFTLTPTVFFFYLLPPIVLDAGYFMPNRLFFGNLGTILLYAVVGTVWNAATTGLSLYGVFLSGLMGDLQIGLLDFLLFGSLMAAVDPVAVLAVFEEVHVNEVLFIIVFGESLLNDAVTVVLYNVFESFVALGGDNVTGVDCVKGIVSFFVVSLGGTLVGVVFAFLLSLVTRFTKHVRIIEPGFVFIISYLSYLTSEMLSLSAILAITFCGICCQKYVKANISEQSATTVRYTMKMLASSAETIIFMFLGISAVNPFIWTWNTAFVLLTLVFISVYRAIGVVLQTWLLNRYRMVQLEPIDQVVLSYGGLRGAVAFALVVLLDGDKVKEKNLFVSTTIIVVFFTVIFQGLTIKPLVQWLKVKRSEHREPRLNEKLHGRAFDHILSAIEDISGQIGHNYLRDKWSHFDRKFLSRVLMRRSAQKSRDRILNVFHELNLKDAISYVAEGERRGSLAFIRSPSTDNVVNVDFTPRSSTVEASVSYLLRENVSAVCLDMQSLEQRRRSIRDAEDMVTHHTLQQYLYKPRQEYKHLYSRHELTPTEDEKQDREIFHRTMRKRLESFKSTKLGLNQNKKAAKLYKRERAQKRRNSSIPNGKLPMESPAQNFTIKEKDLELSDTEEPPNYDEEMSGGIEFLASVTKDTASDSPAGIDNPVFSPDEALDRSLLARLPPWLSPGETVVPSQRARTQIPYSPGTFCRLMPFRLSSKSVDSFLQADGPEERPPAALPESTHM

Canis familiaris = experiment: Clearance in overnight fasted Beagle dog at 1 mg/kg, iv relative to hepatic blood flow; format: ADME, organism-based, Canis lupus familiaris, Liver; design: dose 1 mg/kg, route intravenous; conditions: in vivo
[9] = Oral bioavailability in jugular and femoral vein precannulated Sprague-Dawley rat plasma at 5 mg/kg by LC/MS/MS analysis; format: ADME, organism-based
[10] = Volume of distribution at steady state in overnight fasted Beagle dog at 1 mg/kg, iv; format: ADME, organism-based, Canis lupus familiaris; design: dose 1 mg/kg, route intravenous; conditions: in vivo, read-out: Vdss
[11] = Oral bioavailability in overnight fasted Beagle dog at 5 mg/kg; format: ADME, organism-based, Canis lupus familiaris; conditions: in vivo
[12] = Mean resident time in overnight fasted Beagle dog at 1 mg/kg, iv; format: ADME, organism-based, Canis lupus familiaris; design: dose 1 mg/kg, route intravenous; conditions: in vivo
[13] = target: T1, Sodium/hydrogen exchanger 1; experiment: Inhibition of NHE1 in human HT-29 cells assessed as intracellular pH change after 30 mins in presence of plasma protein; format: cell-based

Voltage-gated inwardly rectifying potassium channel KCNH2, sequence (Q12809 whole entry): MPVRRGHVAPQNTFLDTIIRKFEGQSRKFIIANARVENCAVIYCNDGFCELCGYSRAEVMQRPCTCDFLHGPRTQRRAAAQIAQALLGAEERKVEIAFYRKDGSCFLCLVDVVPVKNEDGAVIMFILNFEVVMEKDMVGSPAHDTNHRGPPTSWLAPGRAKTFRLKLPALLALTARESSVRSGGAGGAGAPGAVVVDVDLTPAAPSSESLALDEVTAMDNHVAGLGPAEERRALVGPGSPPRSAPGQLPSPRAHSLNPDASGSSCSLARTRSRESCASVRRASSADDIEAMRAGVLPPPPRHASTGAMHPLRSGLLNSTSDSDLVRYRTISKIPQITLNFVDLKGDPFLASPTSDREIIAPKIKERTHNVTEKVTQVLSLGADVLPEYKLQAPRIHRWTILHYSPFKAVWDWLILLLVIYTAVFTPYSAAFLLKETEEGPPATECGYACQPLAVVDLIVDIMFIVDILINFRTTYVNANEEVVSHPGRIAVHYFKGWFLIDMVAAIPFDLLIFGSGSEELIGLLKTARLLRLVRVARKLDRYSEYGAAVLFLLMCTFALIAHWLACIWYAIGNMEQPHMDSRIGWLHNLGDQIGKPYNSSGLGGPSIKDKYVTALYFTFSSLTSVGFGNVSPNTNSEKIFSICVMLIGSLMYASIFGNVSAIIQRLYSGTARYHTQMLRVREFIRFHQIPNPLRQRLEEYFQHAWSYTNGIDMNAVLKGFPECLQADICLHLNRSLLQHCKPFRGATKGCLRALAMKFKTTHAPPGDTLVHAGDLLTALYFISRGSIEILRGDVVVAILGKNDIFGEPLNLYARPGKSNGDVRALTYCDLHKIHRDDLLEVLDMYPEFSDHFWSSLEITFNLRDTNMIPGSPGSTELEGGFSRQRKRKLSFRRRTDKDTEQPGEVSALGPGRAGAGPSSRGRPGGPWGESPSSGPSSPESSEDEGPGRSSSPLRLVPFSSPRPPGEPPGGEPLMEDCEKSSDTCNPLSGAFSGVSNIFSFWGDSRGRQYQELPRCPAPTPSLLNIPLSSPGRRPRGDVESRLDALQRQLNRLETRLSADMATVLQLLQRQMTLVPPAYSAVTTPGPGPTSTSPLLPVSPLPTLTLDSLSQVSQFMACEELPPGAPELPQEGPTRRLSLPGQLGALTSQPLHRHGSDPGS

| SMILES | IC50 [1] [µM] | Papp [2] [×10⁻⁶ cm/s] | IC50 [3] [µM] | CL (Rattus norvegicus) [%] | IC50 (Cytochrome P450 2D6) [µM] | IC50 (Cytochrome P450 2C19) [µM] | IC50 (Cytochrome P450 3A4) [µM] | MRT [4] [h] | Vd [5] [L/kg] | hepatic extraction ratio at 1 h, 1 µM [6] | IC50 (Cytochrome P450 2C9) [µM] | hepatic extraction ratio at 1 h, 1 µM [7] | inhibition [8] | CL (Canis familiaris) [%] | bioavailability [9] [%] | Vd [10] [L/kg] | bioavailability [11] [%] | MRT [12] [h] | inhibition [13] |
| --- | --- | --- | --- | --- | --- | --- | --- | --- | --- | --- | --- | --- | --- | --- | --- | --- | --- | --- | --- |
| COCC(=O)N1CCC(c2ccc(C(=O)NC(=N)N)cc2C(F)(F)F)CC1 | > 30 | ≥ 2 | 0.01 | 21 | > 30 | 8 | > 30 | 1.4 | 1.3 | 0.06 | 25 | 0.36 | – | – | – | – | – | – | – |
| Cn1ccnc1C(=O)N1CCC(c2ccc(C(=O)NC(=N)N)cc2C(F)(F)F)CC1 | > 30 | ≥ 2 | 0.014 | 31 | > 30 | 16 | 26 | 1 | 1.4 | 0.47 | 18 | 0.12 | – | – | – | – | – | – | – |
| CCC(=O)N1CCC(c2ccc(C(=O)NC(=N)N)cc2C(F)(F)F)CC1 | – | ≥ 2 | 0.011 | 4.4 | – | – | – | 5.3 | 1 | – | – | – | inactive | 8.1 | 49 | 2 | 49 | 14 | – |
| CC(C)c1ccc(C(=O)NC(=N)N)cc1S(C)(=O)=O [CARIPORIDE] | – | – | – | 82 | – | – | – | 0.4 | 1.3 | – | – | – | – | – | 37 | – | – | – | – |
| N#Cc1ccc(C(=O)N2CCC(c3ccc(C(=O)NC(=N)N)cc3C(F)(F)F)CC2)cc1 | 4 | ≥ 2 | – | 19 | > 30 | 15 | 11 | 8.5 | 6.5 | < 0.11 | 13 | 0.2 | – | – | – | – | – | – | – |
| N=C(N)NC(=O)c1ccc(N2CCCC(NC(=O)c3ccc[nH]3)C2)c(C(F)(F)F)c1 (racemic) | – | – | 0.172 | – | – | – | – | – | – | – | – | – | – | – | – | – | – | – | Active |
| CS(=O)(=O)c1ccc(C(=O)N2CCC(c3ccc(C(=O)NC(=N)N)cc3C(F)(F)F)CC2)cc1 | – | < 2 | 0.015 | 66 | > 30 | > 30 | – | – | – | – | > 30 | – | – | – | 15 | – | – | – | – |
| N=C(N)NC(=O)c1ccc(N2CCC(NC(=O)c3ccc[nH]3)C2)c(C(F)(F)F)c1 (racemic) | – | – | 0.036 | – | – | – | – | – | – | – | – | – | – | – | – | – | – | – | Active |
| CC(=O)N1CCC(c2cc(C)c(C(=O)NC(=N)N)cc2C(F)(F)F)CC1 | 7 | – | 0.005 | – | – | – | – | – | – | – | – | – | – | – | – | – | – | – | – |
